Compounds with a hit are over-represented: about 2.6% of the library has one in this group of screens.
LMPTP inh: blocks human LMPTP phosphatase; inhibition, % at 20 µM; AID 651560; recombinant LMPTP-A, OMFP fluorogenic substrate, fluorescence intensity; 360,000 tested, 0.22% active;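 active means compounds that cut the enzyme signal by at least half of the control window in the single-dose screen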;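 further: plate controls were DMSO wells with enzyme plus substrate for no effect and substrate without enzyme for full effect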
Target sequence (P24666 whole entry, looked up): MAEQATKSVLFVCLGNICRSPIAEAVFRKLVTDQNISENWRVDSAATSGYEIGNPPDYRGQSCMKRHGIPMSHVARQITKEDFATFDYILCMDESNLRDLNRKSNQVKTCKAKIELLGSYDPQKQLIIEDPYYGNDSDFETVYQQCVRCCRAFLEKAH
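test system = LMPTP-A | amount = 0.625 nM LMPTP-A final | reagent = fluorogenic phosphatase substrate OMFP at 400 µM final | incubation = 50 min at room temperature | benchmarks = no-enzyme low control, uninhibited high control | medium = Bis-Tris pH 6.0, DTT, detergent | signal = fluorescence intensity of OMFP turnover product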
NadD inh: blocks S. aureus nicotinate mononucleotide adenylyltransferase | inhibition, % at 20 µM | 360,000 tested, 0.78% active | AID 602399 | purified NadD enzyme, colorimetric absorbance read-out; in the data active means inhibition above about 26%
Scp1 inh: inhibitors of human Scp-1 phosphatase; 340,000 tested, 0.88% active; Q9GZU7; inhibition, % at 20 µM; Recombinant Scp1, phosphopeptide, malachite green phosphate absorbance;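 active means inhibition above about 50% at 20 µM, limit read from the data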;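 further: plate controls were DMSO wells with enzyme for no effect and wells lacking enzyme for full effect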
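Test system: SCP-1 catalytic domain; Buffer or medium: Acidic Tris acetate buffer with magnesium and detergent; Also added: Phosphorylated 17-residue peptide substrate; Compound: single 20 µM dose, 1% DMSO; Schedule: enzyme reaction 45 min at room temperature, colour 5 min, stabilisation 30 min; Signal: Phosphate-binding colour reagent, absorbance read at 630 nm.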
STEP inh: inhibitors of human striatal-enriched phosphatase STEP; inhibition, % at 20 µM; AID 588621; recombinant STEP, OMFP fluorogenic substrate, fluorescence; P54829; 360,000 tested, 0.25% active;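 active means inhibition at 20 µM, scaled per plate between control wells, above about 37%, limit read from the data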;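 further: 0% = DMSO with enzyme and substrate and 100% = substrate only without enzyme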
Target sequence (P54829 whole entry, looked up): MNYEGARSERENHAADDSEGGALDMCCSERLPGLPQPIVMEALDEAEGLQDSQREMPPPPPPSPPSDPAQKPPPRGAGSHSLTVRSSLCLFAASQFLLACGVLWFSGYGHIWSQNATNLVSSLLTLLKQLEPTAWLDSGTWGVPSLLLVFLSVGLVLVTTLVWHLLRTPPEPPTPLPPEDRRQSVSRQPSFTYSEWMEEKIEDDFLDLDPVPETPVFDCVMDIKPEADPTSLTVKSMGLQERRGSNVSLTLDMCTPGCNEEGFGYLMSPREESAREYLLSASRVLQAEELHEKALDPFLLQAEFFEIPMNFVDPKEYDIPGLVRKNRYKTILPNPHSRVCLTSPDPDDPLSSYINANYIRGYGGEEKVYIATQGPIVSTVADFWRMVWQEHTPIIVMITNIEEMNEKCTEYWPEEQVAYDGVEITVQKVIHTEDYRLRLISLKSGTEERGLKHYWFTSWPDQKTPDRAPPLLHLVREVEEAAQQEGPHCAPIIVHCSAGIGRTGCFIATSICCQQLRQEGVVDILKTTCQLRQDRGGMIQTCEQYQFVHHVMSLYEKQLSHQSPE
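System: isolated STEP enzyme; schedule: 20 min enzyme reaction at room temperature, protected from light; medium: Bis-Tris buffer pH 6.0, 2.5 mM DTT, 0.005% Tween 20; signal: fluorescence, 480/540 nm; dosing: single compound dose of 20 µM, 1% DMSO final; also added: OMFP substrate, 25 µM final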
rCAG binder: r(CAG) repeat RNA binding; inhibition, % at 3 µM; TO-PRO-1 dye displacement fluorescence; AID 651821; 370,000 tested, 1.3% active;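 active means inhibition above the plate cutoff, the mean of all test compounds on that plate plus 3 SD, cut at about 35% in these data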;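 further: 0% = DMSO alone and 100% = 100 µM mitoxantrone as full dye displacement; higher means more dye released from RNA so lower well fluorescence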
Scp-1 conf: confirmation of human Scp-1 phosphatase inhibitors; shares compounds with Scp1 inh; inhibition, % at 20 µM; 2,500 tested, 61% active; AID 540281; recombinant SCP-1 catalytic domain, phosphate release, malachite green absorbance;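 further: plate controls were DMSO with enzyme for no effect and buffer wells lacking enzyme for full effect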
MG interference: counter-screen for Scp-1 inhibitors: colorimetric interference; apparent inhibition (interference), % at 20 µM; 2,500 tested, under 10 active; Colorimetric interference counterscreen, malachite green absorbance 630 nm; AID 540313; shares compounds with Scp1 inh;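 further: compounds added after enzyme reaction finished so only phosphate colour detection is probed; plate controls were DMSO wells with completed Scp-1 reaction for no effect and substrate wells lacking enzyme for full effect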
Scp-1 Tm shift: binds human Scp-1, shifting its melting temperature; 1,500 tested, 25% active; AID 540329; Recombinant SCP1, Sypro Orange thermal shift Tm; thermal shift relative to vanadate control, % at 40 µM; shares compounds with Scp1 inh;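 active means substances whose mean melting-temperature shift, as a percentage of the reference inhibitor's shift, reaches about 5.3%, limit read from the data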;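 further: 0% = Tm of DMSO wells and 100% = Tm with sodium orthovanadate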
* marks the source's active call; other numbers are inactive results; · = no result shown.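 How the source made its calls, unless noted: active means inhibition of at least 30% at 20 µM; inactive means the rest.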

SMILES	LMPTP inh	NadD inh	Scp1 inh	STEP inh	rCAG binder	Scp-1 conf	MG interference	Scp-1 Tm shift
COC(=O)[C@]12C[C@H](CC(=O)NCc3cccc(C(F)(F)F)c3)C(=O)N(CCc3ccc(OC)c(OC)c3)C1=C[C@H](C1CCCC1)O[C@@H]2C	·	·	·	·	1.9	·	·	·
CCOc1ccccc1NC(=O)CCS(=O)(=O)c1ccc(Br)cc1	1.2	-10.6	92.2*	38.9	-6.6	66.9*	-16.2	-16.0
COC(=O)[C@]12C[C@H](CC(=O)NCc3cccs3)C(=O)N(CCc3ccc(OC)c(OC)c3)C1=C[C@H](C(C)(C)C)O[C@@H]2C	·	·	·	·	1.2	·	·	·
Cc1ccc(S(=O)(=O)CCC(=O)OCC(=O)N2CCc3ccccc32)cc1	-0.1	-3.3	59.8*	-0.7	-1.5	-9.0	-10.1	·
Cn1nnnc1SCC1=C(C(=O)O)N2C(=O)C(NC(=O)C3CC3c3ccccc3)C2SC1 (stereo not drawn)	-0.7	0.0	58.7*	3.8	11.0	70.3*	0.3	1.9
N#CCC[C@H]1CC[C@]2(CCCN(C(=O)c3ccco3)C2)O1	·	·	·	·	1.5	·	·	·
O=C(Nc1ccc(S(=O)(=O)Nc2nccs2)cc1)c1ccncc1	-1.0	4.2	·	-3.3	2.2	·	·	·
Cc1ccccc1NC(=O)C1c2cccc[n+]2CC(=O)N1c1c(C)cccc1C (stereo not drawn)	-1.1	25.1	89.2*	2.7	5.8	91.4*	-9.0	-0.4
Cc1cccc(NC(=O)CSc2ncnc3sc4c(c23)CCCC4)c1	·	·	·	·	5.9	·	·	·
O=C(CSc1nc2ccccc2nc1N1CCCCC1)N1CCN(C(c2ccccc2)c2ccc(Cl)cc2)CC1 (stereo not drawn)	·	·	·	·	6.6	·	·	·
COc1ccc(CNCC#Cc2ccc(C)cc2)c(OC)c1	·	·	·	·	0.6	·	·	·
COC(=O)C1=C(C)N(Cc2ccc(C(F)(F)F)cc2)C(=NCc2ccc(OC)cc2)NC1c1ccccc1 (stereo not drawn)	·	·	·	·	9.2	·	·	·
COc1ccc(C(=O)CSc2nnc(-c3ccccc3)n2-c2ccc(Cl)cc2)cc1	·	·	·	·	8.2	·	·	·
C=CCn1c(SCc2nc3sc(C(=O)O)c(C)c3c(=O)[nH]2)nnc1-c1ccc(C(C)(C)C)cc1	0.5	15.2	69.2*	8.2	25.4	54.7*	-14.2	1.2
COC(=O)[C@]12C[C@H](CC(=O)NCCc3ccccc3OC)C(=O)N(Cc3cccc4ccccc34)C1=C[C@H](C(C)C)O[C@@H]2C1CC1	·	·	·	·	5.3	·	·	·
COc1ccc(NC(=O)CSc2nc(C)cc(=O)[nH]2)cc1OC	·	·	·	·	1.8	·	·	·
Cc1ccc(CNC(=O)c2ccccc2NS(C)(=O)=O)cc1	-0.5	-5.3	-7.1	3.2	1.0	·	·	·
CCN1C(=O)[C@@H]2[C@@H](c3ccc(SC4CCCCC4)c(OC)c3)N3CCCC[C@@]3(C(=O)OC)[C@@H]2C1=O	3.1	5.8	52.9*	-1.3	-0.9	-2.1	-6.8	·
O=C(N/N=C/c1cc(Cl)cc([N+](=O)[O-])c1O)c1cc(-c2ccccn2)nc2ccccc12	-0.3	31.7*	103.5*	14.8	·	88.0*	-9.8	12.1*
COc1ccc(N2CC(NS(=O)(=O)c3ccc(F)cc3)CC2=O)cc1 (stereo not drawn)	-0.4	0.2	-4.9	-0.8	-2.4	-8.4	-10.6	·
CCCN1CCS(=O)(=O)N(Cc2cn(Cc3ccc(C)cc3)nn2)C(C(=O)OC)C1 (stereo not drawn)	·	·	·	·	1.6	·	·	·
O=C(Nc1ccncc1)c1ccc(S(=O)(=O)Nc2ccccc2)cc1	0.5	-3.7	-11.6	2.4	2.6	·	·	·
COc1cc(/C=N/NC(=O)CC2C(=O)NN=C2C)ccc1O (stereo not drawn)	-2.6	-1.3	-16.3	-0.1	-3.5	-19.1	-18.1	·
Cc1cc(Cl)ccc1OCC(=O)N[C@@H](Cc1ccccc1)c1nc2ccccc2[nH]1	-1.7	25.6	85.7*	1.4	0.3	36.2*	-9.8	-24.2
C#CCN1CC(N(C)CCOC(=O)CSc2ccccc2)CS1(=O)=O (stereo not drawn)	·	·	·	·	-0.9	·	·	·
SMILES	LMPTP inh	NadD inh	Scp1 inh	STEP inh	rCAG binder	Scp-1 conf	MG interference	Scp-1 Tm shift
COC(=O)[C@]12C[C@H](CC(=O)NCc3ccccc3)C(=O)N(Cc3ccc(Cl)cc3Cl)C1=C[C@H](C(C)C)O[C@@H]2C1CC1	·	·	·	·	6.3	·	·	·
COc1cccc(=O)c2c(C)n(-c3ccc(C(=O)O)cc3)c(C)c12	3.0	5.2	59.7*	17.8	5.3	29.3	-15.9	·
CCN(CC)S(=O)(=O)c1ccc(N2CCOCC2)c(NC(=O)c2c3c(nc4ccccc24)CCC3)c1	10.0	16.6	67.9*	0.2	16.1	47.6*	-12.9	4.8
CCOc1ccc(C(C)=O)cc1N1C(=O)C2C3C=CC(C3)C2C1=O (stereo not drawn)	-0.5	-1.6	56.0*	4.5	·	31.4*	-20.3	-7.1
Cc1ccc(C(=O)OCC(=O)c2ccc(CC(=O)N3CCOCC3)s2)c(C)c1	10.4	5.1	71.7*	5.6	18.3	78.2*	-4.6	6.7*
N#Cc1ccccc1S(=O)(=O)N1CCN(C(=O)c2cc3c(s2)CCC3)CC1	42.2	-2.9	97.8*	28.0	2.0	70.0*	-12.6	-16.7
COCCN(C(=O)Cn1nnc2ccccc21)C(C(=O)NC1CCCCC1)c1ccc(OC)cc1OC (stereo not drawn)	1.1	3.7	70.8*	0.4	-6.2	47.9*	-4.9	-15.4
COCc1cc(N2CCN(C(=O)OC(C)(C)C)C[C@H]2C)ccc1N1CC[C@H](O)C1	·	·	·	·	6.2	·	·	·
NCCCCC(=O)O	-2.6	-4.5	54.5*	-3.2	0.5	-6.5	-11.5	·
C[C@H](CO)N1C[C@H](C)[C@@H](CN(C)C(=O)Nc2ccc3c(c2)OCO3)Oc2c(NC(=O)c3ccncc3)cccc2C1=O	-1.9	-3.1	55.8*	3.0	-0.2	4.8	-15.1	·
COC(=O)c1ccc2c(C3(c4c[nH]c5ccccc45)CCN(C(=O)OC(C)(C)C)CC3)c[nH]c2c1	·	·	·	·	17.4	·	·	·
Cn1c(=O)c(=O)n(C)c2cc(S(=O)(=O)N3CCN(CCO)CC3)ccc21	·	·	·	·	3.7	·	·	·
O=C(N/N=C/c1ccc(F)cc1)c1cc(-c2ccccn2)nc2ccccc12	-1.2	0.7	-2.0	0.1	3.3	·	·	·
O=C(OCc1cn(Cc2cccc(F)c2F)nn1)N1CCOCC1	·	·	·	·	-0.3	·	·	·
Cc1cc(Br)ccc1NC(=O)CN(C)C(=O)Cn1c(=O)cnc2ccccc21	-2.0	7.0	96.4*	1.1	-6.4	88.6*	-10.4	-5.7
CS(=O)(=O)c1ccc(OC[C@@H](O)CN2CCC(C(O)(c3ccccc3)c3ccccc3)CC2)cc1	·	·	·	·	-2.1	·	·	·
CCN1CCN(c2ccc(NC(=O)c3cc4ccccc4cc3OC)cc2C)CC1	0.2	17.4	64.6*	-4.7	4.6	-22.5	-16.4	·
Cc1cccc(C)c1NC(=O)CCCCCC1NC(=O)NC1C (stereo not drawn)	-1.9	-1.4	-4.9	-0.9	-1.0	3.0	-5.2	·
CC(C)NC(=O)c1cc2c(=O)n3ccccc3nc2s1	-0.4	-2.0	64.5*	-4.0	1.1	-18.8	-18.9	·
